Legend:
Type in all cases: functional
UACC-62 = assay: Antiproliferative activity against human UACC-62 cells assessed as cell growth inhibition at 10 uM incubated for 48 hrs by sulforhodamine B assay relative to control
In short: (§1)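 NCI-60 single-dose screen at 10^-5 M. Cells grown in RPMI 1640 with 5% FBS and 2 mM L-glutamine, plated at 5,000–40,000 cells/well, and preincubated 24 h. Drug (DMSO stock) added and incubated 48 h at 37 °C, 5% CO2. Adherent cells fixed with cold TCA, stained with 0.4% SRB in 1% acetic acid, dye solubilized in 10 mM trizma base, A515 read. Percent growth taken against time-zero and untreated control.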

HCT-15 = assay: Antiproliferative activity against human HCT-15 cells assessed as cell growth inhibition at 10 uM incubated for 48 hrs by sulforhodamine B assay relative to control
In short: (§2)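 NCI-60 one-dose prescreen at 10^-5 M. Cells grown in RPMI 1640 with 5% FBS and 2 mM glutamine, preincubated 24 h, then exposed 48 h at 37 °C. Adherent lines TCA-fixed, SRB-stained, A515 read. Growth percent relative to time-zero and control; negative values mean cell kill.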

T47D = assay: Antiproliferative activity against human T47D cells assessed as cell growth inhibition at 10 uM incubated for 48 hrs by sulforhodamine B assay relative to control; in short: as §1
SNB-19 = assay: Antiproliferative activity against human SNB-19 cells assessed as cell growth inhibition at 10 uM incubated for 48 hrs by sulforhodamine B assay relative to control; in short: as §1
SR = assay: Antiproliferative activity against human SR cells assessed as cell growth inhibition at 10 uM incubated for 48 hrs by sulforhodamine B assay relative to control; in short: as §1
MDA-MB-231 = assay: Antiproliferative activity against human MDA-MB-231 cells assessed as cell growth inhibition at 10 uM incubated for 48 hrs by sulforhodamine B assay relative to control; in short: as §1
HT-29 = assay: Antiproliferative activity against human HT-29 cells assessed as cell growth inhibition at 10 uM incubated for 48 hrs by sulforhodamine B assay relative to control; in short: as §1
HOP-62 = assay: Antiproliferative activity against human HOP-62 cells assessed as cell growth inhibition at 10 uM incubated for 48 hrs by sulforhodamine B assay relative to control; in short: as §2
KM12 = assay: Antiproliferative activity against human KM12 cells assessed as cell growth inhibition at 10 uM incubated for 48 hrs by sulforhodamine B assay relative to control; in short: as §1
OVCAR-4 = assay: Antiproliferative activity against human OVCAR-4 cells assessed as cell growth inhibition at 10 uM incubated for 48 hrs by sulforhodamine B assay relative to control; in short: as §1
MDA-MB-435 = assay: Antiproliferative activity against human MDA-MB-435 cells assessed as cell growth inhibition at 10 uM incubated for 48 hrs by sulforhodamine B assay relative to control; in short: as §1
DU-145 = assay: Antiproliferative activity against human DU-145 cells assessed as cell growth inhibition at 10 uM incubated for 48 hrs by sulforhodamine B assay relative to control; in short: as §2
NCI-H23 = assay: Antiproliferative activity against human NCI-H23 cells assessed as cell growth inhibition at 10 uM incubated for 48 hrs by sulforhodamine B assay relative to control; in short: as §1
IGROV-1 = assay: Antiproliferative activity against human IGROV-1 cells assessed as cell growth inhibition at 10 uM incubated for 48 hrs by sulforhodamine B assay relative to control; in short: as §1
TK-10 = assay: Antiproliferative activity against human TK-10 cells assessed as cell growth inhibition at 10 uM incubated for 48 hrs by sulforhodamine B assay relative to control; in short: as §1
CAKI-1 = assay: Antiproliferative activity against human CAKI-1 cells assessed as cell growth inhibition at 10 uM incubated for 48 hrs by sulforhodamine B assay relative to control
In short: (§3)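 Single-dose NCI-60 prescreen at 10^-5 M. Cells in RPMI 1640 with 5% FBS and 2 mM L-glutamine, seeded 5,000–40,000 cells/well with 24 h preincubation, then drug exposure for 48 h at 37 °C under 5% CO2. Growth read by SRB staining of TCA-fixed cells at 515 nm against time-zero and untreated controls. Negative growth values denote cell kill.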

SK-MEL-28 = assay: Antiproliferative activity against human SK-MEL-28 cells assessed as cell growth inhibition at 10 uM incubated for 48 hrs by sulforhodamine B assay relative to control; in short: as §1
SF-268 = assay: Antiproliferative activity against human SF-268 cells assessed as cell growth inhibition at 10 uM incubated for 48 hrs by sulforhodamine B assay relative to control; in short: as §1
HOP-92 = assay: Antiproliferative activity against human HOP-92 cells assessed as cell growth inhibition at 10 uM incubated for 48 hrs by sulforhodamine B assay relative to control; in short: as §2
NCI-H226 = assay: Antiproliferative activity against human NCI-H226 cells assessed as cell growth inhibition at 10 uM incubated for 48 hrs by sulforhodamine B assay relative to control; in short: as §1
786-0 = assay: Antiproliferative activity against human 786-0 cells assessed as cell growth inhibition at 10 uM incubated for 48 hrs by sulforhodamine B assay relative to control; in short: as §3
SK-OV-3 = assay: Antiproliferative activity against human SK-OV-3 cells assessed as cell growth inhibition at 10 uM incubated for 48 hrs by sulforhodamine B assay relative to control; in short: as §1
NCI-H322M = assay: Antiproliferative activity against human NCI-H322M cells assessed as cell growth inhibition at 10 uM incubated for 48 hrs by sulforhodamine B assay relative to control; in short: as §1
UO-31 = assay: Antiproliferative activity against human UO-31 cells assessed as cell growth inhibition at 10 uM incubated for 48 hrs by sulforhodamine B assay relative to control; in short: as §1
SW-620 = assay: Antiproliferative activity against human SW620 cells assessed as cell growth inhibition at 10 uM incubated for 48 hrs by sulforhodamine B assay relative to control; in short: as §1
K562 = assay: Antiproliferative activity against human K562 cells assessed as cell growth inhibition at 10 uM incubated for 48 hrs by sulforhodamine B assay relative to control; in short: as §1
UACC-257 = assay: Antiproliferative activity against human UACC-257 cells assessed as cell growth inhibition at 10 uM incubated for 48 hrs by sulforhodamine B assay relative to control; in short: as §1

Row | SMILES | inhibition at 10 µM (UACC-62) | inhibition at 10 µM (HCT-15) | inhibition at 10 µM (T47D) | inhibition at 10 µM (SNB-19) | inhibition at 10 µM (SR) | inhibition at 10 µM (MDA-MB-231) | inhibition at 10 µM (HT-29) | inhibition at 10 µM (KM12) | inhibition at 10 µM (OVCAR-4) | inhibition at 10 µM (DU-145) | inhibition at 10 µM (NCI-H23) | inhibition at 10 µM (IGROV-1) | inhibition at 10 µM (SF-268) | inhibition at 10 µM (HOP-92) | inhibition at 10 µM (NCI-H226) | inhibition at 10 µM (786-0) | inhibition at 10 µM (NCI-H322M) | inhibition at 10 µM (UO-31) | inhibition at 10 µM (SW-620) | inhibition at 10 µM (K562) | other results
1 | O=Cc1ccc(-c2cn3ccnc3c(-c3ccc4ncn(C5CCCCC5)c4c3)n2)cc1 | 37.1% | 49.1% | 98% | 14.4% | 47.5% | 51.2% | 17.5% | 3.69% | 16.9% | 24.3% | 54.5% | 21.3% | 27.1% | 43% | 0.53% | 46.7% | 11.2% | 82.2% | 4.21% |  | inhibition at 10 µM (HOP-62): 23.8%; inhibition at 10 µM (MDA-MB-435): 13%; inhibition at 10 µM (TK-10): 0.75%; inhibition at 10 µM (CAKI-1): 36.5%; inhibition at 10 µM (SK-MEL-28): 7.54%; inhibition at 10 µM (SK-OV-3): 5.11%
2 | Fc1ccc(-c2cn3ccnc3c(-c3ccc4ncn(C5CCCCC5)c4c3)n2)cc1 | 31% | 7.59% | 33.3% | 14.2% | 20.4% | 15.8% |  | 3.49% | 5.73% | 1.17% | 2.36% |  | 10.7% | 35.2% | 23.3% | 11.2% | 0.01% | 37.8% | 8.38% | 24.7% | inhibition at 10 µM (MDA-MB-435): 1.78%; inhibition at 10 µM (SK-MEL-28): 2.67%
3 | Fc1ccccc1-c1cn2ccnc2c(-c2ccc3ncn(C4CCCCC4)c3c2)n1 | 38.2% | 6.18% | 77.2% | 7.56% | 16.3% | 21.3% | 7.26% | 2.45% | 4.51% | 0.96% | 4.16% |  | 6.04% | 37% | 28.6% | 2.94% |  | 22.9% | 9.53% | 22.8% | 
4 | COc1ccccc1-c1cn2ccnc2c(-c2ccc3ncn(C4CCCCC4)c3c2)n1 | 25.1% | 33.6% | 36.6% | 11.1% | 26.3% | 15.9% | 11.1% | 3.58% | 13.2% |  | 2.79% |  | 8.04% | 47.8% | 25.7% | 12.3% |  | 24% | 3.4% | 22.6% | inhibition at 10 µM (SK-OV-3): 10.6%
5 | c1ccc(Cn2cnc3ccc(-c4nc(-c5cccc6ccccc56)cn5ccnc45)cc32)cc1 | 12.9% | 8.2% | 73.8% | 5.12% | 12.4% | 28.7% | 18.6% | 11% | 7.88% |  | 10.4% | 11.3% | 10.3% | 42.5% |  | 12.4% | 1.34% | 31.3% |  |  | inhibition at 10 µM (HOP-62): 14%; inhibition at 10 µM (CAKI-1): 27.1%
6 | Clc1ccc(-c2cn3ccnc3c(-c3ccc4ncn(C5CCCCC5)c4c3)n2)cc1 | 30.5% | 15.5% | 27.6% | 15.8% | 18.5% | 15.3% | 16.4% | 10.6% | 4.57% |  | 4.11% | 7.84% | 4.83% | 30.5% | 19.4% | 12.1% |  | 36.1% | 14% | 44.5% | inhibition at 10 µM (UACC-257): 5.44%; inhibition at 10 µM (MDA-MB-435): 36.7%; inhibition at 10 µM (SK-MEL-28): 12.1%; inhibition at 10 µM (SK-OV-3): 6.14%
7 | Brc1ccc(-c2cn3ccnc3c(-c3ccc4ncn(C5CCCCC5)c4c3)n2)cc1 | 46.9% | 35.8% | 55% | 18.3% | 60.6% | 22.8% | 20.9% | 23.3% | 10.5% | 5.66% | 8.38% | 9.4% | 15.5% | 34.1% | 23.3% | 18% | 4.21% | 42.9% | 21.9% | 59% | inhibition at 10 µM (UACC-257): 7.3%; inhibition at 10 µM (MDA-MB-435): 58.4%; inhibition at 10 µM (SK-MEL-28): 28.3%; inhibition at 10 µM (SK-OV-3): 6.44%
8 | Brc1cn2ccnc2c(-c2ccc3ncn(C4CCCCC4)c3c2)n1 | 19.8% | 13.1% | 49.7% | 8.09% | 26.8% | 24.2% | 5.21% | 67.7% | 9.15% | 6.2% | 10.2% | 6.6% | 17.1% | 30.7% | 22.5% | 10% | 18.1% | 37.6% |  | 18% | inhibition at 10 µM (HOP-62): 21.7%; inhibition at 10 µM (TK-10): 5.55%
9 | O=Cc1ccc(-c2cn3ccnc3c(-c3ccc4ncn(Cc5ccccc5)c4c3)n2)cc1 | 37.1% | 49.1% | 98% | 14.4% | 47.5% | 51.2% | 17.5% | 3.69% | 16.9% | 24.3% | 54.5% | 21.3% | 27.1% | 43% | 0.53% | 46.7% | 11.2% | 82.2% | 4.21% |  | inhibition at 10 µM (HOP-62): 23.8%; inhibition at 10 µM (MDA-MB-435): 13%; inhibition at 10 µM (TK-10): 0.75%; inhibition at 10 µM (CAKI-1): 36.5%; inhibition at 10 µM (SK-MEL-28): 7.54%; inhibition at 10 µM (SK-OV-3): 5.11%
